Bioassay records deposited in PubChem BioAssay by several laboratories.
A selection: hits, their analogues and other compounds. The true share with any hit is near 4.1%.
KCNK9 block: KCNK9 potassium channel inhibitors, primary screen, HEK293 cells, thallium flux | Potassium channel subfamily K member 9 (Homo sapiens), Q9NPC2 | B-score at 10 µM | FluxOR thallium flux fluorescence; hits give low values | actives 1.2% (n = 310,000);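 active = ratio B-score over 3 SD below the library mean, with starting fluorescence within 5 SD of its mean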;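 also: negative B-score means less thallium flux so channel inhibition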
Cl transport mod: KCC2 cotransporter modulators, thallium flux, primary screen, cell-based, HEK293 KCC2, FluoZin-2 fluorescence, MLSMR; Solute carrier family 12 member 5 (Homo sapiens), Q9H2X9; KCC2 cells, thallium flux FluoZin-2 fluorescence; B-score of Tl+ flux slope (higher = more flux/activation; lower = inhibition) at 10 µM; actives 2.2% (n = 190,000);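 active = thallium flux slope and its plate-corrected score both differing from the plate sample mean at a set confidence after two filtering rounds, in either direction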;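 also: slope of fluorescence scaled to starting intensity during 10 to 20 s after thallium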
hERG protect: hERG rescue from dofetilide block, primary screen, cell-based, CHO-hERG, FluxOR thallium flux, dofetilide IC70. Voltage-gated inwardly rectifying potassium channel KCNH2 (Homo sapiens), Q12809. dofetilide IC70 present. activation (rescue from dofetilide block), less the hit threshold, % at 10 µM. actives 0.51% (n = 310,000). AID 1511, 2009;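 active = activation above the mean of controls blocked by dofetilide plus 5 SD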;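 also: thallium influx through hERG after potassium depolarization seen as dye fluorescence rise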
KCNK3 inh: human KCNK3 channel inhibitors, primary screen, CHO cells, FluxOR thallium flux, B-score. Potassium channel subfamily K member 3 (Homo sapiens), O14649. FluxOR fluorescence; hits give low values. B-score at 10 µM. actives 0.84% (n = 340,000);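 active = B-score under library mean minus 4 SD, starting fluorescence ratio at most library mean plus 5 SD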;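 also: more negative B-score means stronger inhibition of thallium flux through KCNK3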
Target sequence (O14649 whole entry, looked up): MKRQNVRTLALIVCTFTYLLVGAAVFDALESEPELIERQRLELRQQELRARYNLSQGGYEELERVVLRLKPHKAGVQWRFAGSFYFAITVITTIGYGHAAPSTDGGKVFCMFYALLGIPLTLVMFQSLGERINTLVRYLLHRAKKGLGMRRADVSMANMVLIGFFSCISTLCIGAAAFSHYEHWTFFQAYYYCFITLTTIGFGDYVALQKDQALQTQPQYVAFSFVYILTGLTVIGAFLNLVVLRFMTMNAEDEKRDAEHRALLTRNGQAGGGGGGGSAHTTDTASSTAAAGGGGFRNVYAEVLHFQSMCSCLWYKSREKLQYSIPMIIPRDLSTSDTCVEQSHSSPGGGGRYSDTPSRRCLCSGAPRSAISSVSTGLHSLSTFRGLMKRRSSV
KCNQ1 block: inhibitors of human KCNQ1 channel, primary screen, cell-based, thallium flux, high-throughput; AID 2642, 2010; actives 1.3% (n = 310,000); B-score at 10 µM; CHO-K1 KCNQ1, FluxOR thallium flux fluorescence; hits give high values; Potassium voltage-gated channel subfamily KQT member 1 (Homo sapiens), P51787;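 active = compounds whose thallium flux B-score, printed positive for inhibition, exceeds three library SD while starting fluorescence stays within three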;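 also: channel opened by potassium depolarization with thallium stimulus after 20 min compound exposure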
KCNQ1 pot: potentiators or activators of KCNQ1 channel, primary screen, cell-based, thallium flux, high-throughput; CHO-K1 KCNQ1, thallium flux FluxOR fluorescence; hits give high values; actives 0.35% (n = 310,000); Potassium voltage-gated channel subfamily KQT member 1 (Homo sapiens), P51787; B-score at 10 µM; AID 2648, 2010;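 active = fluorescence ratio B-score, a plate-corrected score, at least three library SD, with initial intensity B-score within 5 SD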
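Test system: CHO-K1 cells stably expressing KCNQ1 / Medium: assay buffer / Also added: depolarizing K+/Tl+ stimulus, K2SO4 and Tl2SO4 each 12.5 mM in 5x stock / Incubation: 90 min dye loading and 20 min compound exposure, both at room temperature / Signal: thallium influx via FluxOR fluorescence, kinetic imaging / Evaluation: B score of baseline-normalized fluorescence ratio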
A number is an active result; i = inactive; nt = no result given.

SMILES	KCNK9 block	Cl transport mod	hERG protect	KCNK3 inh	KCNQ1 block	KCNQ1 pot
O=C(NCC1CCOCC1)c1cc(COc2cccc(C(F)(F)F)c2)on1	i	nt	i	i	i	i
O=S(=O)(c1ccc(S(=O)(=O)N2CCC(O)CC2)cc1)N1CCCC1	i	nt	i	i	i	i
CCCc1ccc(-c2ccc(-c3noc(-c4ccncc4)n3)cc2)nc1	i	nt	i	i	i	i
O=c1cc(-c2ccc(Cl)cc2)nc(N2CCN(c3ccccc3)CC2)[nH]1	-7.22	nt	i	i	i	i
Cn1c(SCC(=O)c2cc3ccccc3o2)nnc1-c1ccccc1	i	-7.24	i	i	i	i
CCc1ccc(Nc2n[n+](-c3ccccc3)c(/C=C/c3ccccc3)s2)cc1	i	nt	i	nt	12	i
Cc1noc(C)c1COc1ccccc1C(=O)NNC(=O)c1ccccc1F	nt	nt	nt	i	nt	nt
CSCCC(NC(=O)c1ccc([N+](=O)[O-])cc1Cl)C(=O)OCC(=O)N1CCN(C(C)=O)CC1 (stereo not given)	i	nt	i	i	i	i
Cc1cc(C)n2nc(SCC(=O)NC3CCCCC3)nc2n1	i	nt	i	i	i	i
COc1ccc(CN(C)C(c2ccccc2)c2nnnn2-c2ccccc2C)c(OC)c1C (stereo not given)	-7.87	i	i	i	i	i
CC(C)C(NC(=O)C(c1ccccc1)c1ccccc1)c1nc2ccccc2[nH]1 (stereo not given)	i	i	i	i	i	i
Cc1ccc(S(=O)(=O)c2n[nH]n3c2nc(=O)c2ccccc23)cc1	i	nt	8.6	i	i	i
CCC(=O)N1CCN=C1SCc1cccc(F)c1	i	nt	i	i	i	i
Cc1c(Cl)c([N+](=O)[O-])nn1CC(=O)NC(C)c1ccccc1 (stereo not given)	i	nt	i	i	i	i
O=C(N/N=C/c1cccnc1)c1cc(-c2ccccc2)nc2ccccc12	i	nt	i	i	i	i
OCCN(CCO)CC(O)COCCC12CC3CC(CC(C3)C1)C2 (stereo not given)	i	i	i	i	8	i
CC1CCCCN1S(=O)(=O)c1ccc(C(=O)N2CCOCC2)cc1 (stereo not given)	i	nt	i	i	i	i
COCc1cc(C)nc(SCc2ccc(F)cc2)c1C#N	i	nt	i	i	i	i
CCCCn1c(SC(C)C(N)=O)nc2cc(C(=O)OC)ccc2c1=O (stereo not given)	i	9.75	i	i	i	i
O=C(Cn1c(COc2ccccc2)nc2ccccc21)Nc1cccc(Cl)c1	i	i	6.2	i	i	i
COc1ccc(C2C(C(C)=O)=C(C)N=c3s/c(=C\c4cc(C)n(C)c4C)c(=O)n32)c(OC)c1 (stereo not given)	i	i	i	i	9	i
CCOc1ccc(NC(=S)NS(=O)(=O)c2cc(Br)ccc2OCC)cc1	i	nt	7.1	i	i	i
Cc1cc(C(=O)O)ccc1-c1ccc(/C=C2\NC(=O)N(Cc3ccccc3Cl)C2=O)o1	i	i	i	i	i	i
Cc1ccc(N/C(N)=N/c2nc(C)cc(C)n2)cc1	i	i	i	i	i	i
N=C1/C(=C\c2coc3ccccc3c2=O)C(=O)N=C2SC(c3ccncc3)=NN12	i	i	i	i	16	i
SMILES	KCNK9 block	Cl transport mod	hERG protect	KCNK3 inh	KCNQ1 block	KCNQ1 pot
Cc1ccc(-c2csc(NC(=O)CSc3nc(C)cc(=O)[nH]3)n2)cc1	i	-4.25	i	nt	i	i
O=C1c2ccccc2C(Nc2ccccc2)N1c1cccnc1 (stereo not given)	i	nt	i	i	i	i
COc1ccc(CCN(C(=O)Cn2nnc3ccccc32)C(C(=O)NCC2CCCO2)c2ccncc2)cc1OC (stereo not given)	i	nt	39.3	i	i	i
O=C1CCC(c2ccc(-n3ccnc3)cc2)=NN1	i	nt	i	i	i	33
Oc1c(Br)cc(Br)cc1C=NCc1ccccc1	i	i	i	i	i	22
O=C(OCc1ccc([N+](=O)[O-])cc1)c1ccc2ccccc2n1	i	i	i	i	i	i
Cc1cccc(NC(=O)C(C)OC(=O)c2ccccc2NS(=O)(=O)c2cc(C)c(C)c([N+](=O)[O-])c2)c1 (stereo not given)	i	i	i	i	9	i
